A selection: hits, their analogues and other compounds. The true share with any hit is near 2.9%.
SENP8 block-1 = blocks human SENP8 cleavage of Nedd8 substrate; Q96LD8; recombinant SENP8, Nedd8 substrate fluorescence; inhibition, % at 20 µM; 360,000 tested, 0.64% active; AID 602440; in the data active = inhibition mostly above about 40%, no sharp cut-off; inactive = mostly below about 27%
Target sequence (Q96LD8 whole entry, looked up): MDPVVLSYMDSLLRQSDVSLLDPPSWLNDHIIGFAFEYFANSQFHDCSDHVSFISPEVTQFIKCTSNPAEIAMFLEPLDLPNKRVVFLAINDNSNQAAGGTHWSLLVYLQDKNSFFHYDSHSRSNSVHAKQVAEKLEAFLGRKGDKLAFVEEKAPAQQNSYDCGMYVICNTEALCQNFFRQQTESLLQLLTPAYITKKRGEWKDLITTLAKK
HSP90 inh = HSP90 refolding inhibition in rabbit reticulocyte lysate; 290,000 tested, 0.91% active; inhibition, % at 5.6 µM; luciferase refolding luminescence, 3 h;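 active = inhibition above the screen-wide mean plus 3 SD, computed separately per campaign, cut at about 16% in these data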;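 note: 0% = DMSO wells and 100% = 60 µM geldanamycin wells; inhibitors lower the luminescence because luciferase stays unfolded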
SENP8 block-2 = blocks the human protease SENP8; Q96LD8; purified SENP8, Z-RLRGG-aminoluciferin cleavage, luminescence; inhibition, % at 10 µM; 330,000 tested, 1.2% active; AID 2540; in the data active = inhibition above about 50%
SENP6 block = inhibitors of human SENP6 protease; inhibition, % at 10 µM; Q9GZR1; AID 2599; 330,000 tested, 1.8% active; Recombinant SENP6 catalytic domain, aminoluciferin luminescence;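 active = inhibition above about 50% at the single tested dose, limit read from the data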;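 note: plate controls were DMSO wells with enzyme for no effect and DMSO wells lacking enzyme for full effect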
SENP7 inh = SENP7 protease inhibition | 330,000 tested, 1.5% active | inhibition, % at 5 µM | recombinant SENP7, Z-RLRGG-aminoluciferin luminescence, 40 min | Q9BQF6 | AID 434973;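 active = inhibition above about 50% at the single test dose, limit read from the data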;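 note: plate controls were DMSO with enzyme for no effect and no enzyme buffer wells for full effect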
SENP1 FRET inh = SENP1 (human) catalytic domain inhibition; recombinant SENP1 catalytic domain, CyPet-SUMO1-YPet FRET cleavage; inhibition, % at 10 µM; 360,000 tested, 0.21% active;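 active = inhibition at least 30% at 10 µM, raw YFP signal under a set limit, fluorescence ratio 0.5 to 1.5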;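 note: 0% = enzyme with DMSO and 100% = no enzyme wells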
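Material – human SENP1 catalytic domain · Input – SENP1 enzyme, 20 pM final · Compound dosing – single concentration of 10 µM compound, 0.5% DMSO final · Timing – enzyme reaction for 50 min at room temperature, dark · Measured by – FRET fluorescence in CFP and YFP emission channels · Control set – no-enzyme wells low, DMSO-plus-enzyme wells high control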
SENP8 conf = confirmation of human SENP8 protease inhibitors. shares compounds with SENP7 inh. Recombinant SENP8, Z-RLRGG-aminoluciferin luminescence, 60 min. inhibition, % at 12.5 µM. 6,200 tested, 40% active;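 active = mean inhibition across replicates above about 50%, limit read from the data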
SENP6 confirm = confirmation of human SENP6 protease inhibitors. shares compounds with SENP7 inh. recombinant SENP6, Z-RLRGG-aminoluciferin luminescence. inhibition, % at 12.5 µM. 6,200 tested, 58% active. AID 488915
SENP7 conf = confirmation of human SENP7 protease inhibitors; shares compounds with SENP7 inh; recombinant SENP7, Z-RLRGG-aminoluciferin luminescence, 40 min; inhibition, % at 12.5 µM; 6,200 tested, 69% active; AID 488917
Casp3 SENP sel = caspase-3 inhibition (SENP selectivity assay). shares compounds with SENP7 inh. purified caspase-3, Z-DEVD-aminoluciferin luminescence, 60 min. AID 488918. 6,200 tested, 60% active. inhibition, % at 12.5 µM;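 active = mean inhibition above about 50%, limit read from the data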;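 note: plate controls were enzyme with DMSO for no effect and wells without caspase-3 for full effect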
Target sequence (P42574 28-227 limits assumed): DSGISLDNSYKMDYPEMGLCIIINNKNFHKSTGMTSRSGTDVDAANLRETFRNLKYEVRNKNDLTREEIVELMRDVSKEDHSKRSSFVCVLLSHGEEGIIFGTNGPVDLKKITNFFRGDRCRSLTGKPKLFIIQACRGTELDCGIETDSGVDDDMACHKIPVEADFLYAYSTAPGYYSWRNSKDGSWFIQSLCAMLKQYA
SENP luc ctr = interferes with luciferase luminescence in SENP counter-screen; 6,200 tested, 39% active; Pre-incubated SENP8/Z-RLRGG-aminoluciferin, luciferase luminescence interference; inhibition, % at 12.5 µM; shares compounds with SENP7 inh;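 active = mean inhibition above about 50% when retested at one dose, limit read from the data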;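 note: plate controls were DMSO wells with completed reaction for no effect and substrate without enzyme for full effect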
* marks the source's active call; other numbers are inactive results; . = no result shown; ! = not confirmed by another sample.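 Rule for the calls, unless noted: active = mean inhibition above about 50% in the one-dose retest (limit read from the data); inactive = the rest.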

SMILES | SENP8 block-1 | HSP90 inh | SENP8 block-2 | SENP6 block | SENP7 inh | SENP1 FRET inh | SENP8 conf | SENP6 confirm | SENP7 conf | Casp3 SENP sel | SENP luc ctr
Clc1ccccc1-c1nc(-c2ccncc2)no1 | 12 | 1 | 75* | 81* | 80* | 1 | 82* | 84* | 97* | 84* | 71*
COc1cccc(NC(=O)Nc2ccccc2Br)c1 | 4 | -2 | 66* | 90* | 82* | 2 | 77* | 78* | 94* | 70* | 36
Cc1c(/C=N/Nc2ccc(F)cc2)c(O)n(C)c(=O)c1C#N | -8 | -6 | 18 | 13 | 9 | -8 | . | . | . | . | .
COc1ccc(/C(O)=C2/C(=O)C(=O)N(Cc3ccco3)C2c2cccs2)cc1 (centres undefined) | -22 | -1 | 0 | -16 | -8 | -1 | . | . | . | . | .
COc1cccc(NC(=O)Nc2ccc3nc(C)c(C)nc3c2)c1 | -283 | -2 | 39 | 54* | 46 | 9 | 11 | 36 | 58* | 59* | 7
COc1ccc(C2Nc3ccccc3C(=O)N2Cc2ccco2)cc1CN1C(=O)c2ccccc2C1=O (centres undefined) | -67 | -2 | -1 | -4 | 66*! | 0 | 3 | 8 | 10 | 5 | 6
CC(/C=C1\SC(=S)N(NS(=O)(=O)c2ccccc2)C1=O)=C\c1ccccc1 | 33 | 0 | 80* | 96* | 3 | 1 | 92* | 92* | 37 | 44 | 16
O=c1[nH]n2c(=O)c3c([nH]c2c1N=Nc1cccc(Cl)c1)CCC3 | 27 | 4 | . | . | . | 2 | . | . | . | . | .
COc1cccc(-c2ccc(-c3noc(-c4cccs4)n3)c(OC)n2)c1 | -464 | 0 | 3 | -23 | -3 | 0 | . | . | . | . | .
COc1cccc(/C=N/Nc2ncnc(Cl)c2N)c1O | -51 | 2 | 7 | 16 | 15 | -8 | . | . | . | . | .
COc1ccc(C2N=C(c3ccccc3)NC(c3ccccc3)=N2)cc1 | 7 | 2 | -3 | -49 | -3 | 2 | . | . | . | . | .
COc1cc(CNc2ccc(O)cc2)cc(Br)c1OCc1ccccc1F | 19 | 0 | -5 | 23 | 60* | 0 | 1 | 4 | -3 | -2 | 1
Cc1cc(N)ccc1-n1nc2ccccc2n1 | -414 | . | -5 | -17 | 2 | 0 | . | . | . | . | .
Cc1ccc(S(=O)(=O)N2C3CCCCC3O[C@H]2CC(=O)c2cccc3ccccc23)cc1 (some centres undefined) | 16 | . | . | . | . | -1 | . | . | . | . | .
Cc1ccc(-c2nc(N/N=C/c3cccnc3)c3ccccc3n2)cc1 | -69 | 0 | 87* | 88* | 90* | -4 | 45 | 77* | 76* | 84* | 21
C/C(=N\NC(=O)c1cccc(Br)c1)c1ccccn1 | 19 | 5 | -4 | -14 | -2 | 1 | . | . | . | . | .
O=C(Nc1nc2c(s1)CCCC2)c1ccc(N2C(=O)CCC2=O)cc1 | -15 | -6 | -17 | 3 | 3 | 1 | . | . | . | . | .
Cc1ccc(NC(=O)Nc2ccon2)cc1 | 17 | 5 | -2 | 6 | 11 | 1 | . | . | . | . | .
Cc1cc([N+](=O)[O-])cc(/C=N\NC(=O)C2COc3ccccc3O2)c1O (centres undefined) | 16 | 2 | 22 | 64* | 6 | -34 | 24 | 12 | 66* | 38 | 30
COc1ccc(CN(C(=O)c2cc(=O)c3ccccc3o2)C2CCS(=O)(=O)C2)cc1OC (centres undefined) | 2 | 4 | 0 | -1 | 1 | 0 | . | . | . | . | .
c1cnc2ccc(-c3ccc4ncccc4c3)cc2c1 | -112 | -1 | 55* | 77* | 32 | 1 | 72* | 71* | 87* | 65* | 76*
COc1cccc(NC(=O)Nc2nc(SC)ns2)c1 | 20 | -2 | 82* | 90* | 77* | 1 | 76* | 77* | 96* | 76* | 86*
